Experimental data as given in article PMC9989852 (Food and chemical toxicology : an international journal …, 2022).
Several values for one entry are separate records, joined by “and”; a condition that tells them apart may be missing. Identical values can stand only once.

Tests used:
[1] = test system: auricular draining lymph nodes (dLNs); assay: Draining lymph node phenotyping by flow cytometry after 28-day dermal exposure; assay type: in vivo, B6C3F1 mice; settings: 28 days
Outline: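 Female B6C3F1 mice (5/group) received 25 μl/ear daily to the dorsal ears in acetone. About 24 h after the last dose, tissues went into RPMI: both auricular dLNs, half spleen and one ear pinna. Single-cell suspensions were acquired on an LSR II, with populations gated per supplemental strategy and FMO gating controls. Results are mean ± SE, n=5, by one-way ANOVA.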

ear pinna [2] = assay: Ear; assay type: in vivo, B6C3F1 mice; settings: dermal, 28 days, mice affected of 5
Outline: (§1)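 Female B6C3F1 mice (5/group) received 25 μl/ear on the dorsal ear surfaces daily, with acetone as vehicle. Tissues were formalin-fixed about 24 h after the last dose: liver remainder, half spleen, right kidney and half ear pinna. Sections were paraffin-embedded, cut at 5 μm and stained with H&E. A veterinary pathologist read them per STP guideline and graded 1 (minimal) to 5 (severe) by extent.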

kidney, spleen = assay: Kidney and spleen histopathology after 28-day dermal exposure; assay type: in vivo, B6C3F1 mice; settings: 1.25–5%, 28 days, data not shown
Outline: as §1

[3] = PFAS concentration in pooled urine; assay type: in vivo, B6C3F1 mice; settings: 5%, dermal, 28 days; 5 pooled samples
Outline: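 Urine was caught in a weigh boat as it was excreted during CO2 euthanasia, about 24 h after the final daily ear dose (25 μl/ear, acetone vehicle; female B6C3F1 mice). The 5 mice per group were pooled, with variable volume. Samples underwent solid-phase extraction and LC/MS/MS, as linear isomer for short-chain analytes and linear plus branched for the comparator. Each group gave a single value without statistics.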

B6C3F1 mice = assay: Serum chemistries after 28-day dermal exposure; assay type: in vivo; settings: 5%, 28 days
Outline: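 Female B6C3F1 mice received daily dorsal ear application (25 μl/ear, acetone vehicle). About 24 h after the last dose, blood was taken by cardiac puncture. Serum was separated by centrifugation and stored at −20 °C. ALKP, BUN, glucose and cholesterol were read on a Catalyst DX analyzer. Data are mean ± SE of 4–5 mice, ANOVA with Dunnett's; ALKP was also tested by linear regression (p < 0.05).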

ear pinna [4] = assay: Skin; assay type: in vivo, B6C3F1 mice; settings: dermal, 28 days
Outline: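 Dosing was daily topical to both dorsal ears (25 μl/ear, acetone vehicle) in female B6C3F1 mice. Liver caudate lobe or half ear pinna was stored in RNAlater and homogenized in RLT buffer. RNA was isolated on RNeasy columns with DNase, and 1–2 μg was reverse-transcribed. TaqMan real-time PCR was read as 2−ΔΔCT vs vehicle, normalized to β-actin. Statistics: ANOVA/Dunnett's, or Kruskal-Wallis/Dunn's for unequal variance.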

O=C(O)C(F)(F)C(F)(F)C(F)(F)C(F)(F)C(F)(F)F [PFHxA, perfluorohexanoic acid]
dLN B-cells cell number ([1]; 1.25%): 28.40 ± 6.63 × 10^5 | dLN B-cells frequency ([1]; 1.25%): 18.06 ± 2.12% | dLN CD4^+ cell number ([1]; 1.25%): 5.93 ± 0.59 × 10^6 | dLN CD4^+ frequency ([1]; 1.25%): 40.24 ± 1.70% | dLN CD8^+ cell number ([1]; 1.25%): 42.50 ± 4.15 × 10^5 | dLN CD8^+ frequency ([1]; 1.25%): 28.94 ± 1.29% | dLN CD11b+ cell number ([1]; 1.25%): 16.20 ±3.71 × 10^4 | dLN CD11b+ frequency ([1]; 1.25%): 1.04 ± 0.12% | dLN CD86 B-cells ([1]; 1.25%): 98.74 ±6.64 MFI | dLN CD86 DCs ([1]; 1.25%): 11.60 ± 1.51 MFI x 10^2 | dLN Dendritic Cells cell number ([1]; 1.25%): 29.00 ±2.99 × 10^4 | dLN Dendritic Cells frequency ([1]; 1.25%): 2.01 ± 0.22 % | dLN Eosinophils cell number ([1]; 1.25%): 96.70 ± 17.60 × 10^2 | dLN MHCII B-cells ([1]; 1.25%): 7.07 ± 0.37 MFI × 10^2 | dLN MHCII DCs ([1]; 1.25%): 57.30 ±2.79 MFI × IQ^2 | dLN NK cell number ([1]; 1.25%): 11.60 ±0.64 × 10^4 | dLN NK frequency ([1]; 1.25%): 0.82 ± 0.08% | dLN Neutrophils cell number ([1]; 1.25%): 18.80 ±5.25 × 10^2 | dLN Total Cellularity ([1]; 1.25%): 15.00 ± 1.92 × 10^6 | dLN B-cells cell number ([1]; 2.5%): 32.50 ± 3.50 × 10^5 | dLN B-cells frequency ([1]; 2.5%): 15.94 ± 0.38% | dLN CD4^+ cell number ([1]; 2.5%): 8.16 ± 0.58 × 10^6 | dLN CD4^+ frequency ([1]; 2.5%): 40.56 ± 1.03% | dLN CD8^+ cell number ([1]; 2.5%): 56.80 ± 5.72 × 10^5 | dLN CD8^+ frequency ([1]; 2.5%): 27.94 ± 0.36% | dLN CD11b+ cell number ([1]; 2.5%): 25.30 ± 2.29 × 10^4 | dLN CD11b+ frequency ([1]; 2.5%): 1.25 ± 0.04 % | dLN CD86 B-cells ([1]; 2.5%): 93.54 ± 1.71 MFI | dLN CD86 DCs ([1]; 2.5%): 13.20 ± 1.29 MFI x 10^2 | dLN Dendritic Cells cell number ([1]; 2.5%): 47.00 ± 5.39 × 10^4 | dLN Dendritic Cells frequency ([1]; 2.5%): 2.32 ± 0.14 % | dLN Eosinophils cell number ([1]; 2.5%): 140.00 ± 17.30 × 10^2 | dLN MHCII B-cells ([1]; 2.5%): 7.16 ± 0.11 MFI × 10^2 | dLN MHCII DCs ([1]; 2.5%): 63.50 ± 5.71 MFI × IQ^2 | dLN NK cell number ([1]; 2.5%): 19.50 ± 2.26 × 10^4 | dLN NK frequency ([1]; 2.5%): 0.95 ± 0.03 % | dLN Neutrophils cell number ([1]; 2.5%): 21.50 ± 1.28 × 10^2 | dLN Total Cellularity ([1]; 2.5%): 20.30 ± 1.81 × 10^6 | dLN B-cells cell number ([1]; 5%): 37.30 ± 1.54 × 10^5 | dLN B-cells frequency ([1]; 5%): 17.38 ± 0.94% | dLN CD4^+ frequency ([1]; 5%): 41.58 ± 0.62% | dLN CD8^+ cell number ([1]; 5%): 58.40 ± 4.46 × 10^5 | dLN CD8^+ frequency ([1]; 5%): 26.82 ± 0.64% | dLN CD11b+ cell number ([1]; 5%): 26.00 ± 3.54 × 10^4 | dLN CD11b+ frequency ([1]; 5%): 1.18 ± 0.11% | dLN CD86 B-cells ([1]; 5%): 101.54 ± 3.64 MFI | dLN CD86 DCs ([1]; 5%): 9.15 ± 0.71 MFI x 10^2 | dLN Dendritic Cells cell number ([1]; 5%): 35.40 ± 5.48 × 10^4 | dLN Dendritic Cells frequency ([1]; 5%): 1.60 ± 0.19% | dLN Eosinophils cell number ([1]; 5%): 142.00 ± 22.90 × 10^2 | dLN MHCII B-cells ([1]; 5%): 8.02 ± 0.64 MFI × 10^2 | dLN NK cell number ([1]; 5%): 17.70 ± 2.11 × 10^4 | dLN NK frequency ([1]; 5%): 0.80 ± 0.06% | dLN Neutrophils cell number ([1]; 5%): 16.70 ± 2.99 × 10^2 | dLN Total Cellularity ([1]; 5%): 21.70 ± 1.26 × 10^6 | Ear: Degeneration/regeneration, cartilage, focal, Mild (incidence) (ear pinna [2]; 1.25%): 0 | Ear: Fibrosis, dermis, focal, Minimal (incidence) (ear pinna [2]; 1.25%): 0 | Ear: Hyperkeratosis, epidermis, focal, Mild (incidence) (ear pinna [2]; 1.25%): 0 | Ear: Hyperkeratosis, epidermis, focal, Minimal (incidence) (ear pinna [2]; 1.25%): 1 | Ear: Hyperplasia, epidermis, focal, Mild (incidence) (ear pinna [2]; 1.25%): 0 | Ear: Hyperplasia, epidermis, focal, Minimal (incidence) (ear pinna [2]; 1.25%): 5/5 and 5 | Ear: Inflammation, mixed cell, dermis, Minimal (incidence) (ear pinna [2]; 1.25%): 0 | Ear: Inflammation, mononuclear cell, dermis, Minimal (incidence) (ear pinna [2]; 1.25%): 0 | Ear: Necrosis, epidermis, multifocal, Minimal (incidence) (ear pinna [2]; 1.25%): 0 | Ear: Degeneration/regeneration, cartilage, focal, Mild (incidence) (ear pinna [2]; 2.5%): 0 | Ear: Fibrosis, dermis, focal, Minimal (incidence) (ear pinna [2]; 2.5%): 0 | Ear: Hyperkeratosis, epidermis, focal, Mild (incidence) (ear pinna [2]; 2.5%): 0 | Ear: Hyperkeratosis, epidermis, focal, Minimal (incidence) (ear pinna [2]; 2.5%): 4/5 and 4 | Ear: Hyperplasia, epidermis, focal, Mild (incidence) (ear pinna [2]; 2.5%): 0 | Ear: Hyperplasia, epidermis, focal, Minimal (incidence) (ear pinna [2]; 2.5%): 5/5 and 5 | Ear: Inflammation, mixed cell, dermis, Minimal (incidence) (ear pinna [2]; 2.5%): 0 | Ear: Inflammation, mononuclear cell, dermis, Minimal (incidence) (ear pinna [2]; 2.5%): 0 | Ear: Necrosis, epidermis, multifocal, Minimal (incidence) (ear pinna [2]; 2.5%): 0 | Ear: Degeneration/regeneration, cartilage, focal, Mild (incidence) (ear pinna [2]; 5%): 1 | Ear: Fibrosis, dermis, focal, Minimal (incidence) (ear pinna [2]; 5%): 5/5 and 5 | Ear: Hyperkeratosis, epidermis, focal, Mild (incidence) (ear pinna [2]; 5%): 3/5 and 3 | Ear: Hyperkeratosis, epidermis, focal, Minimal (incidence) (ear pinna [2]; 5%): 2/5 and 2 | Ear: Hyperplasia, epidermis, focal, Mild (incidence) (ear pinna [2]; 5%): 4/5 and 4 | Ear: Hyperplasia, epidermis, focal, Minimal (incidence) (ear pinna [2]; 5%): 1 | Ear: Inflammation, mixed cell, dermis, Minimal (incidence) (ear pinna [2]; 5%): 4/5 and 4 | Ear: Inflammation, mononuclear cell, dermis, Minimal (incidence) (ear pinna [2]; 5%): 0 | Ear: Necrosis, epidermis, multifocal, Minimal (incidence) (ear pinna [2]; 5%): 0 | microscopic observations in the kidney or the spleen (kidney, spleen): No PFPeA, PFHxA, or PFHpA-related microscopic observations | urine PFAS concentration [3]: 1700 µg/mL | serum glucose, increase compared to vehicle control (B6C3F1 mice): 27% | skin Pparδ gene expression (ear pinna [4]; 1.25–5%): no changes | skin Flg gene expression (ear pinna [4]; 2.5%): increased | skin Pparγ gene expression (ear pinna [4]; 2.5%): decreased | skin Flg gene expression (ear pinna [4]; 5%): increased | skin Lor gene expression (ear pinna [4]; 5%): increased | skin PPARα gene expression (ear pinna [4]; 5%): decreased | skin Pparγ gene expression (ear pinna [4]; 5%): decreased | skin S100a8 gene expression, increase (ear pinna [4]; 5%): 16.8 fold
